Assay results taken from paper PMC4885513 (The Journal of Pharmacology and Experimental Therapeutics, 2016).
Entries after “also recorded” stand apart in the source; their conditions may differ. Like-named read-outs stand apart in the source and are kept apart here.

Tests used:
locomotor activity = test: Open-field test; assay type: in vivo, male C57BL/6N mice; conditions: for total distance covered in the open field test: 30 min before test, 10 min test, control 38.3 ± 1.5 m
[1] = test system: pentylenetetrazole (PTZ)-induced seizure threshold; test: PTZ-induced seizure threshold; assay type: in vivo, male C57BL/6N mice; conditions: for PTZ-induced seizure threshold: 30 min before test, saline control 40.4 ± 1.4
Outline: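 Male C57BL/6N mice aged 3–6 months received compound i.p. 30 min before testing. Vehicle was 0.9% NaCl with 10% DMSO and 3% Tween 80. PTZ (10 mg/ml in saline, pH 7.4) was infused into the tail vein at 100 µl/min in freely moving animals until seizure onset. Threshold was the infused PTZ dose per body weight (mg/kg). ≥3 mice per point; one-way ANOVA with Bonferroni.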

α1β1γ2S receptors = α1β1γ2S receptors (Rattus norvegicus, UniProt P15431+P62813); test: IGABA enhancement; assay type: cell-based; conditions: for Emax: read-out: maximal IGABA enhancement (Emax); for Hill-coefficient (nH): α1β1γ2S, GABA EC3-7, Xenopus oocytes
Outline: (§1)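 Rat α1, β1/β2/β3 and γ2S cRNAs (100–2000 ng/μl/subunit, about 10–50 nl) were injected into collagenase-treated stage V–VI Xenopus oocytes held at 18°C in ND96. The α:β:γ ratio was 1:1:10 for β2 and β3 and 3:1:10 for β1. Recordings used two-electrode voltage clamp at −70 mV in a HEPES bath at pH 7.4. Compound (≤500 µM, DMSO matched) was applied with per-oocyte GABA EC3–7 by fast perfusion. Oocytes above 5 µA were excluded. Enhancement = I(GABA+Comp)/IGABA − 1, Hill-fitted for EC50, Emax and nH; ≥3 oocytes, ≥2 batches.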

α1β2γ2S receptors = α1β2γ2S receptors (Rattus norvegicus, UniProt P62813+P63138); test: IGABA enhancement; assay type: cell-based; conditions: for Hill-coefficient (nH): α1β2γ2S, GABA EC3-7, Xenopus oocytes; for Emax: read-out: maximal IGABA enhancement (Emax)
Outline: as §1

α1β3γ2S receptors [2] = target: T1, α1β3γ2S receptors (Rattus norvegicus, UniProt P62813+P63079); test: IGABA enhancement; assay type: cell-based; conditions: for Emax: read-out: maximal IGABA enhancement (Emax); for Hill-coefficient (nH): GABA EC3-7, Xenopus oocytes
Outline: as §1

[3] = test system: pentylenetetrazole (PTZ)-induced seizure threshold; conditions: 3 mg/kg i.p., 30 min before test; ref Hintersteiner et al. (2014); cited from earlier work
α1β3γ2S receptors [4] = target: T1, α1β3γ2S receptors; conditions: GABA EC3-7, Xenopus oocytes, ref Luger et al. (2015); cited from earlier work
GABAA channels = conditions: ref Khom et al., 2007; cited from earlier work

α1β2γ2S receptors, sequence (P63138 25-474 limits assumed): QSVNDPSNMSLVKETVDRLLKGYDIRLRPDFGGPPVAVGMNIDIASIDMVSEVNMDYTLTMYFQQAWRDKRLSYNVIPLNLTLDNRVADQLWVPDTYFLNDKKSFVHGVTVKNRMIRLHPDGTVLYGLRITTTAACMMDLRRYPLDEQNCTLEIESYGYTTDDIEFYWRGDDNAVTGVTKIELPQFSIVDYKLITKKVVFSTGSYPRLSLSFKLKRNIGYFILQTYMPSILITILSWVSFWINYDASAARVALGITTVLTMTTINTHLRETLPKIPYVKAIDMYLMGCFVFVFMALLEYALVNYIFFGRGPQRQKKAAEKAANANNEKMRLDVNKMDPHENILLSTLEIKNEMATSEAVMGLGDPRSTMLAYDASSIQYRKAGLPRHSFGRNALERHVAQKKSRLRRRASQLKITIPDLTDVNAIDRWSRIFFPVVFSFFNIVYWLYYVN
α1β2γ2S receptors, sequence (P62813 28-455): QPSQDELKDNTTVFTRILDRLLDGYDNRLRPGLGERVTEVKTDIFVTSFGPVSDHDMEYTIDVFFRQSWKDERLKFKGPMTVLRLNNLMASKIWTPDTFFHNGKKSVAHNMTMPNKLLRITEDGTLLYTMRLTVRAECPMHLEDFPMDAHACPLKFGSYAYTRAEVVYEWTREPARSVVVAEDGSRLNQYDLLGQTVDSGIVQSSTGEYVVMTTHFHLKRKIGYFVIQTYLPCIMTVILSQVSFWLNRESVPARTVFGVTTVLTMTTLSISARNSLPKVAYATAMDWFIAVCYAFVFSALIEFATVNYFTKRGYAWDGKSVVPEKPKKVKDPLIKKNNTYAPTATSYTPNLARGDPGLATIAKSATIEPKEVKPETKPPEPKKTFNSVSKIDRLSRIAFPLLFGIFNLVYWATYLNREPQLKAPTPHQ
α1β2γ2S receptors, sequence (P18508 39-466 partner): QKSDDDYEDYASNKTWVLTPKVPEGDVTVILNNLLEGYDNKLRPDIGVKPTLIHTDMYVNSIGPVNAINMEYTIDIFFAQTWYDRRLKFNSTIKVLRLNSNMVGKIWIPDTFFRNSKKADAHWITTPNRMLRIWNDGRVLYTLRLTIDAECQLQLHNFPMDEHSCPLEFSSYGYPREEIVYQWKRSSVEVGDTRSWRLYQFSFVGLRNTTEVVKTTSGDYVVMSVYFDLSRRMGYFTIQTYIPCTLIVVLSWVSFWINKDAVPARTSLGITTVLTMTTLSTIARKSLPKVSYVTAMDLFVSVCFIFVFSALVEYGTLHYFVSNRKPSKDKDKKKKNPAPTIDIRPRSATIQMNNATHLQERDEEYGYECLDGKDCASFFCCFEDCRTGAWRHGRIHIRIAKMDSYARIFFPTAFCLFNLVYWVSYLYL
T1 sequence (P63079 26-473): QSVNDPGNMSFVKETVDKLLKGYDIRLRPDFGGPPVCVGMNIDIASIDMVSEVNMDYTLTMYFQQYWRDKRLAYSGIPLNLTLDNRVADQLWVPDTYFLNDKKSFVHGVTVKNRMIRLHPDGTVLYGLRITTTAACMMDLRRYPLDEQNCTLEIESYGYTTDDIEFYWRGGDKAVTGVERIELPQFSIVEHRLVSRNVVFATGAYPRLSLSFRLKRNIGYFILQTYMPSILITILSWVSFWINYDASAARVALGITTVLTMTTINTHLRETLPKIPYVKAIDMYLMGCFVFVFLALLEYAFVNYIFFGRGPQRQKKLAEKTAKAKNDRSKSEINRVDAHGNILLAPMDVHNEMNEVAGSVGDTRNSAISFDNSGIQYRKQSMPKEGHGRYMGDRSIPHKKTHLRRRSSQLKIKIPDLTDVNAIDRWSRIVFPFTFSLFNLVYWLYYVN
T1 sequence (P62813 28-455): as the sequence (P62813 28-455) above
T1 sequence (P18508 39-466 partner): as the sequence (P18508 39-466 partner) above
α1β1γ2S receptors, sequence (P15431 26-474): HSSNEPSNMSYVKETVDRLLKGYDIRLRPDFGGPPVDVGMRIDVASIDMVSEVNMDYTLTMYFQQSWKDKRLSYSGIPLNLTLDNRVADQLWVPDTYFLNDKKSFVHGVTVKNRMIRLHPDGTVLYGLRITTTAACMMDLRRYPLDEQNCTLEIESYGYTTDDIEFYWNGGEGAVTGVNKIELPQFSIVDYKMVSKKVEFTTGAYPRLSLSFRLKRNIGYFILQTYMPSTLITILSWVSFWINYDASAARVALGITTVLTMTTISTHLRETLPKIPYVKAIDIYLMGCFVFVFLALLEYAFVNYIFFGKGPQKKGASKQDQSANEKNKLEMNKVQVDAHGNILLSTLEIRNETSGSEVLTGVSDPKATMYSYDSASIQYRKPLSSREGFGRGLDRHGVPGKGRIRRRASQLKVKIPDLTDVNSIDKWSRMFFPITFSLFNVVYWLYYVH
α1β1γ2S receptors, sequence (P62813 28-455): as the sequence (P62813 28-455) above
α1β1γ2S receptors, sequence (P18508 39-466 partner): as the sequence (P18508 39-466 partner) above

Structure (SMILES)	total distance covered in the open field test (locomotor activity; 30 mg/kg i.p.) [m]	PTZ-induced seizure threshold ([1]; 10 mg/kg i.p.) [mg/kg PTZ]	PTZ-induced seizure threshold ([1]; 30 mg/kg i.p.) [mg/kg PTZ]	EC50 (α1β1γ2S receptors) [µM]	Emax (α1β1γ2S receptors) [%]	Hill-coefficient (nH) (α1β1γ2S receptors)	EC50 (α1β2γ2S receptors) [µM]	Hill-coefficient (nH) (α1β2γ2S receptors)	EC50 (α1β3γ2S receptors [2]) [µM]	Emax (α1β3γ2S receptors [2]) [%]	Hill-coefficient (nH) (α1β3γ2S receptors [2]; α1β3γ2S)	effect on locomotor activity vs control (locomotor activity; any tested dose i.p.)	Emax (α1β2γ2S receptors) [%]	effect on locomotor activity vs control (locomotor activity; low doses (≤10 mg/kg) i.p.)	also measured
CC1=C2[C@H](/C=C(\C)C(N)=O)CC[C@@H](C)[C@H]2CC1 [VA-A, (E)-3-((4S,7R,7aR)-3,7-dimethyl-2,4,5,6,7,7a-hexahydro-1H-inden-4-yl)-2-methylacrylamide]	23.5±2.2	55.4 ± 0.7	50.6 ± 2.2	66.6 ± 34.6	218 ± 78	1.8 ± 0.6	14 ± 2.2	1.4 ± 0.2	7.5 ± 1.8	972 ± 69	1.5 ± 0.2				total distance covered in the open field test (locomotor activity; 10 mg/kg i.p.): 29.9 ± 2.6 m; effect on locomotor activity vs control (locomotor activity; doses of 1 and 3 mg/kg i.p.): did also not affect the total distance covered; effect on locomotor activity vs control (locomotor activity; doses ≥10 mg/kg i.p., 10 mg/kg): reduced locomotion; also recorded: reduced locomotor activity; PTZ-induced seizure threshold ([1]; 3 mg/kg i.p.): 57.9 ± 1.9 mg/kg PTZ
CCNC(=O)/C(C)=C/[C@@H]1CC[C@@H](C)[C@H]2CCC(C)=C12 [VA-EA, (E)-3-((4S,7R,7aR)-3,7-dimethyl-2,4,5,6,7,7a-hexahydro-1H-inden-4-yl)-N-ethyl-2-methylacrylamide]			55.6 ± 0.4	51.4 ± 19.8	458 ± 124	1.6 ± 0.3	11 ± 3.6	1.6 ± 0.3	27.2 ± 6.7	677 ± 64	1.3 ± 0.2	did not reveal any significantly different behavior	554 ± 49		
CNC(=O)/C(C)=C/[C@@H]1CC[C@@H](C)[C@H]2CCC(C)=C12 [VA-MA, (E)-3-((4S,7R,7aR)-3,7-dimethyl-2,4,5,6,7,7a-hexahydro-1H-inden-4-yl)-N,2-dimethylacrylamide]	29.7 ± 2.0	50.4±1.4	63.6 ± 2.5	58.1 ± 16.5	387 ± 56	1.6 ± 0.3	9.1 ± 1.4	1.5 ± 0.1	12.7 ± 0.9		1.5 ± 0.1		917 ± 36	did not affect locomotor activity	effect on locomotor activity vs control (locomotor activity; doses ≥10 mg/kg i.p.): reduced locomotion
CCN(CC)C(=O)/C(C)=C/[C@@H]1CC[C@@H](C)[C@H]2CCC(C)=C12 [VA-DEA, (E)-3-((4S,7R,7aR)-3,7-dimethyl-2,4,5,6,7,7a-hexahydro-1H-inden-4-yl)-N,N-diethyl-2-methylacrylamide]			48.7±1.7	97.2 ± 33.8	318 ± 84	1.8 ± 0.3	54.4 ± 11.1	1.6 ± 0.3	80.8 ± 31.3	374 ± 102	1.9 ± 0.5	did not reveal any significantly different behavior	573 ± 33		
CC1=C2[C@H](/C=C(\C)C(=O)N(C)C)CC[C@@H](C)[C@H]2CC1 [VA-DMA, (E)-3-((4S,7R,7aR)-3,7-dimethyl-2,4,5,6,7,7a-hexahydro-1H-inden-4-yl)-N,N,2-trimethylacrylamide]				52.5 ± 20.1	305 ± 67	1.7 ± 0.5	63.9 ± 23.7	1.3 ± 0.2	48 ± 16	415 ± 61	1.4 ± 0.2	did not reveal any significantly different behavior	594 ± 36		effect on PTZ-induced seizure threshold vs diluent-treated controls ([1]; any tested dose i.p.): did not significantly differ
CC1=C2[C@H](/C=C(\C)c3nnn[nH]3)CC[C@@H](C)[C@H]2CC1 [VA-TET, 5-((E)-1-((4S,7R,7aR)-3,7-dimethyl-2,4,5,6,7,7a-hexahydro-1H-inden-4-yl)prop-1-en-2-yl)-1H-tetrazole]	19.2 ± 2.1			23.5 ± 10.9	176 ± 43	1.8 ± 0.6	34.1 ± 6.3	1.0 ± 0.1	6 ± 1	668 ± 57	1.1 ± 0.1			did not affect locomotor activity	effect on locomotor activity vs control (locomotor activity; doses ≥10 mg/kg i.p.): reduced locomotion; PTZ-induced seizure threshold ([1]; 0.3 mg/kg i.p.): 47.3 ± 0.5 mg/kg PTZ; effect on PTZ-induced seizure threshold ([1]; doses ≥1 mg/kg i.p.): lost its anticonvulsive properties; increase in potency on β3-containing receptors compared with VA (α1β3γ2S receptors [2]; EC50 ratio VA / VA-TET, α1β3γ2S): approximately threefold
CC1=C2[C@H](/C=C(\C)C#N)CC[C@@H](C)[C@H]2CC1 [VA-CN, (E)-3-((4S,7R,7aR)-3,7-dimethyl-2,4,5,6,7,7a-hexahydro-1H-inden-4-yl)-2-methylacrylonitrile]	31.5±1.5	51.1 ± 0.6		73 ± 38.7	55 ± 14	1.7 ± 0.7	56.5 ± 13.3	2.5 ± 0.7	42.4 ± 15.8	522 ± 114	2.1 ± 0.8		765 ± 117	did not affect locomotor activity	
CC1=C2[C@H](/C=C(\C)C(=O)O)CC[C@@H](C)[C@H]2CC1 [VA, Valerenic acid, reference compound]	37.6 ± 2.5	49.0 ± 1.8	43.4 ± 1.8	74.4 ± 19.3	111 ± 16	1.6 ± 0.5	23.1 ± 4.2	1.4 ± 0.2				did not differ significantly	721 ± 68		PTZ-induced seizure threshold [3]: 47.7 ± 1.4 mg/kg PTZ; total distance covered in the open field test (locomotor activity; 1 mg/kg i.p.): 34.9 ± 1.3 m; total distance covered in the open field test (locomotor activity; 3 mg/kg i.p.): 38.7 ± 2.1 m; total distance covered in the open field test (locomotor activity; 10 mg/kg i.p.): 38.0 ± 1.4 m; effect on PTZ-induced seizure threshold ([1]; doses <3 mg/kg body weight i.p.): did not alter seizure threshold; Hill-coefficient (nH) (α1β3γ2S receptors [4]): 1.5 ± 0.3; concentration directly activating GABAA channels in the absence of GABA (GABAA channels): ≥ 30 µM
